The record followed here is ChEMBL document CHEMBL1177719 (J Med Chem, 2010).

Data set [1] relates to RAW264.7. In words: Inhibition of LPS-induced COX2 expression in mouse RAW264.7 cells at 34 uM treated 15 mins before LPS challenge measured after 18 hrs by Western blotting relative to control. Format: functional. The method, boiled down:
(§1)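 RAW 264.7 cells pretreated 15 min with compound (34 μM), then LPS 1 μg/mL for 18 h. Lysates (30 μg protein) run on 8% SDS-PAGE and transferred to PVDF. Blocked in 5% milk/TBST, probed for iNOS and COX-2 with HRP secondary, ECL detection, β-actin internal control. Band density relative to LPS-treated control; duplicate experiments.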

Data set [2] deals with HEK293. In words: Inhibition of TNF-alpha-induced NF-kappaB activity expressed in HEK293 cells at 34 uM after 48 hrs by luciferase reporter gene assay relative to control. Format: cell-based. In outline: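 Stably transfected 293 cells carrying an NFκB response element–luciferase reporter, exposed to TNFα plus compound for 48 h, then assayed for luciferase. Activity expressed as % of TNFα-treated control. IC₅₀ from five serial dilutions, mean of two experiments.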

The target of data set [3] is T1, Nitric oxide synthase, inducible (Mus musculus) (UniProt P29477).
T1 sequence (whole entry): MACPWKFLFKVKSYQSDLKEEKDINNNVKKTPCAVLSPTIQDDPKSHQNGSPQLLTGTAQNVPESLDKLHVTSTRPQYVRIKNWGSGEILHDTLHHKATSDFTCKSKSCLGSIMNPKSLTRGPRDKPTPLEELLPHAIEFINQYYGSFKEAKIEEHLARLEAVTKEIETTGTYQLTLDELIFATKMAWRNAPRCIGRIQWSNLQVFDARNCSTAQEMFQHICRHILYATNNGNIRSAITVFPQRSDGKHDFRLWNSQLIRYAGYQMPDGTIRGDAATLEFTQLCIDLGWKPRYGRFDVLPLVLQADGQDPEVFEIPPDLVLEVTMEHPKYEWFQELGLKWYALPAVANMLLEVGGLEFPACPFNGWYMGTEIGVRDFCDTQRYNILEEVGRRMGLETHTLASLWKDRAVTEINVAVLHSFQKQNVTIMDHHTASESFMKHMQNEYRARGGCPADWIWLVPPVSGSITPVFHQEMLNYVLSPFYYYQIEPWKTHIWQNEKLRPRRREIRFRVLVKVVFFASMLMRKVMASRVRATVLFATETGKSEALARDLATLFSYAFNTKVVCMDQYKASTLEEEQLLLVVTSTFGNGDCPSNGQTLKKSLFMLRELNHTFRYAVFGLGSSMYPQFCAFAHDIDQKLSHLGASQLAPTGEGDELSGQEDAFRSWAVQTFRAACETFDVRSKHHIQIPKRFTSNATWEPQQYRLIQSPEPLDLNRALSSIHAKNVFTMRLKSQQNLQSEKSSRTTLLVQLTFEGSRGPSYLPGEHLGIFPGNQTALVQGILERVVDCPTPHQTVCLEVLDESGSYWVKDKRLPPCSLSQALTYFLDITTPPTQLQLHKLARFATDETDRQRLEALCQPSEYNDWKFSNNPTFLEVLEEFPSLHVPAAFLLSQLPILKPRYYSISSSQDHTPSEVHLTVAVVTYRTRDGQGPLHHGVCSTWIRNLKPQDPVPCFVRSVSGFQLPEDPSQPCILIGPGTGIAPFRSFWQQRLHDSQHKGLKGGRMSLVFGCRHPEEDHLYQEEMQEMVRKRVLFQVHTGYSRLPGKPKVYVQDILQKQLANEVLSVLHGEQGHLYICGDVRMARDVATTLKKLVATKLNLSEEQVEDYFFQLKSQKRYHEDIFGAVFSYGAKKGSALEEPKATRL
In words: Inhibition of iNOS-mediated nitric oxide production in mouse RAW 264.7 cells at 34 uM pretreated 30 mins measured after 20 hrs by Griess reaction method relative to control. Format: cell-based. The method, boiled down:
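RAW 264.7 macrophages seeded at 1 × 10⁵ cells/well for 24 h. Compounds in phenol red-free DMEM added 30 min before LPS (1 μg/mL), then 20 h further incubation. Nitrite in medium measured by Griess reagent at 540 nm against a sodium nitrite standard curve; inhibition at 34 μM.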

Data set [4] deals with RAW264.7. In words: Inhibition of LPS-induced COX2 expression in mouse RAW264.7 cells at 34 uM treated 15 mins before LPS challenge measured after 18 hrs by immunoblotting. Format: functional, cell-based. The method, boiled down: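 RAW 264.7 cells pretreated with samples 15 min, then LPS 1 μg/mL for 18 h. Lysates (30 μg protein) run on 8% SDS-PAGE, transferred to PVDF, probed with primary and HRP secondary antibodies, ECL detection. β-actin internal control; band density quantified relative to the LPS-only control; duplicate experiment.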
In general terms: A western blot detects proteins with antibodies after separation by electrophoresis.

The nature of data set [5]: Antioxidant activity assessed as nitric oxide scavenging activity at 60 uM. It counts as functional. The method, boiled down: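 Compounds diluted tenfold in PBS and incubated with sodium nitroprusside (final compound 60 μM, SNP 5 mM) for 3 h at room temperature. Nitrite measured by Griess reagent, absorbance 540 nm. % inhibition given as average of triplicates ± standard deviation.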

The target of data set [6] is T2, Prostaglandin G/H synthase 1 (Ovis aries) (UniProt P05979).
T2 sequence (whole entry): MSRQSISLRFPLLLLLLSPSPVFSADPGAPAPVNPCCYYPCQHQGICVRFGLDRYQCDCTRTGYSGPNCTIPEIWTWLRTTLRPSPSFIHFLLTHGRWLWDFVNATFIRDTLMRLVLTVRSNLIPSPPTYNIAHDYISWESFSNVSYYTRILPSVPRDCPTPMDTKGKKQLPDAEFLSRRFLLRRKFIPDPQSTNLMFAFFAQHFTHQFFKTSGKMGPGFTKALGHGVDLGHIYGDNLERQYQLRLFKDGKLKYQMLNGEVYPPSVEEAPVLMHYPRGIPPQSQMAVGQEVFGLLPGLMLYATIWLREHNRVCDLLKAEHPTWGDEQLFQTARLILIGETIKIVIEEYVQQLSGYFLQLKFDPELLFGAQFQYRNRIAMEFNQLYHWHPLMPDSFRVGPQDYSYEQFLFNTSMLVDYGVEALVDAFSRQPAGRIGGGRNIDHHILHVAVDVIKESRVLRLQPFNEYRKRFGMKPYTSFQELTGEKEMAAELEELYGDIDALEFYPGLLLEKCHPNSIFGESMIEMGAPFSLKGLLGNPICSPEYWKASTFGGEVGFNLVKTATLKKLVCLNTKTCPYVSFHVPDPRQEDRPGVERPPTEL
In words: Inhibition of sheep seminal vesicles COX1 assessed as PGE2 production at 34 uM after 10 mins by ELISA relative to control. The method, boiled down:
(§2)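 Sheep seminal vesicle COX-1; reaction started with arachidonic acid, 10 min at room temperature, stopped with 27.8 μM indomethacin. PGE₂ quantified by competitive ELISA (PGE₂-acetylcholinesterase tracer, Ellman's reagent, 412 nm) against a PGE₂ standard curve. Result as % of solvent control; IC₅₀ from dose-response curves.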

The subject of data set [7] is HEK293. Nature of the data set: Cytotoxicity against human HEK293 cells at 34 uM. Format: cell-based. The conditions noted are these: hek293, 34 µM.
The next data set deals with T3, Aromatase (Homo sapiens, UniProt P11511).
T3 sequence (P11511 whole entry): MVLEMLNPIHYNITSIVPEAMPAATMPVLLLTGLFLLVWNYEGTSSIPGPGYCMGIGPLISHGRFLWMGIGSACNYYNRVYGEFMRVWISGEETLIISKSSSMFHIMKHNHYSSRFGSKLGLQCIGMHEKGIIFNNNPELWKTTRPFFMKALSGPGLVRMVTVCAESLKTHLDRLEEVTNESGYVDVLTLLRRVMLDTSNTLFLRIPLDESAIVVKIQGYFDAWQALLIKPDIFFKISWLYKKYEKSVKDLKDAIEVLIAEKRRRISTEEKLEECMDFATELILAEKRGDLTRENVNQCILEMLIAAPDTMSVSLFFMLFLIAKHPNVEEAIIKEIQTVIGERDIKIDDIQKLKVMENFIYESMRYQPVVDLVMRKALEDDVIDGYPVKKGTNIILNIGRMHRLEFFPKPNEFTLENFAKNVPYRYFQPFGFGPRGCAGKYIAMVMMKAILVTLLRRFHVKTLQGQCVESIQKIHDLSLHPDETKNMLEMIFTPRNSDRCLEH
The conditions noted are these: read-out: INH.

Data set [8] concerns the target T1, Nitric oxide synthase, inducible (Mus musculus). Nature of the data set: Inhibition of iNOS-mediated nitric oxide production in LPS-stimulated mouse RAW 264.7 cells at 34 uM pretreated 30 mins before LPS challenge measured after 20 hrs by Griess reaction method relative to control. It counts as cell-based. In general terms: Nitrite, measured by Griess reagent, commonly stands in for NO production.

For data set [9], the target named is NAD(P)H dehydrogenase [quinone] 1 (Mus musculus) (UniProt Q64669). Nature of the data set: Induction of quinone reductase 1 in mouse Hepa 1c1c7 cells assessed as drug level required to double enzyme activity by MTT assay. On the technique in general: Formazan colour is commonly taken as a measure of viable cells.
Data set [10] is described as follows: Antioxidant activity assessed as DPPH scavenging activity at 340 uM after 30 mins. Format: functional.
Data set [11] concerns the target T4, Nitric oxide synthase, inducible (Mus musculus, UniProt P29477).
T4 sequence (P29477 whole entry): T1 sequence (whole entry)

A further data set relates to MCF7. Nature of the data set: Cellular uptake in human MCF7 cells assessed per millions cells at 50 uM after 24 hrs by LC/MS/MS analysis. Format: ADME, cell-based. The conditions noted are these: mcf7, 24 h.
For the next data set, the system named is HL-60. In words: Cell cycle arrest in human HL60 cells assessed as accumulation at sub-G1 phase at 34 uM after 24 hrs by flow cytometry. Format: functional. In outline:
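HL-60 cells (2 × 10⁵/well) exposed to samples for 24 h, then stained with NIM-DAPI nuclear isolation medium. Read by flow cytometry under UV excitation; percentage of cells in subG₁ taken from the DNA histogram.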

Another data set concerns KB. Nature of the data set: Cytotoxicity against human KB cells assessed as cell survival at 20 ug/ml after 72 hrs by sulforhodamine B method. It counts as functional. The conditions noted are these: read-out: Activity. The method, boiled down: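 Sulforhodamine B assay. KB or MCF7 cells plated with samples and held 72 h at 37 °C, 5% CO₂. Fixed 1 h in 10% trichloroacetic acid, stained with 0.4% SRB in 1% acetic acid, dye taken up in 10 mM Tris.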

Data set [12] concerns the target T5, Prostaglandin G/H synthase 1 (Ovis aries, UniProt P05979).
T5 sequence (P05979 whole entry): T2 sequence (whole entry)
Nature of the data set: Inhibition of sheep seminal vesicles COX1 assessed as PGE2 production after 10 mins by ELISA. In outline:
as §2

Data set [13] deals with RAW264.7. In words: Inhibition of LPS-induced iNOS expression in mouse RAW264.7 cells at 34 uM treated 15 mins before LPS challenge measured after 18 hrs by Western blotting. Format: functional, cell-based. In outline:
as §1

Calls of active or inactive are those of the source. The rule behind the calls is not given here.

Sequence of NAD(P)H dehydrogenase [quinone] 1 (Mus musculus) (Q64669 whole entry): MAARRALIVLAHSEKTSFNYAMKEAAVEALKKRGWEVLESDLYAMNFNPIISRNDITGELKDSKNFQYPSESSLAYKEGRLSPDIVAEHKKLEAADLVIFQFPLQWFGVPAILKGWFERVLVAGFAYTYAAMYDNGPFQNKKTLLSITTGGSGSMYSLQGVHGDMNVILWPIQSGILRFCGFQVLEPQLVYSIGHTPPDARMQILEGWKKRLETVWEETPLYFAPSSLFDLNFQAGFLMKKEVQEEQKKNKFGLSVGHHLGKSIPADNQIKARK

`O=S(=O)([O-])Oc1ccc(/C=C/c2cc(O)cc(OS(=O)(=O)[O-])c2)cc1.[K+].[K+]`: in the data set with RAW264.7 [1], the “fold change (FC)” value stood at 0.6. Further, the inhibition came to 53.4% in the data set with HEK293 [2], 23.3% in data set [6], 41.7% in data set [8] and 6.8% in data set [10]. The result in data set [3] was inactive. In addition, the inhibition entry in the data set on RAW264.7 [4] was “inactive”. Further, the Activity is 0% in data set [5] and “Non-toxic” in the data set with HEK293 [7]. For the same compound, the inhibition at 34 µM on Aromatase stood at 22.5%. The CD in data set [9] was > 10.1 µM.

As for `Oc1ccc(/C=C/c2cc(O)cc(O)c2)cc1` [RESVERATROL], the inhibition turned out to be 75.7% in the data set with HEK293 [2] and 75.2% in [6]. The half-maximal inhibitory concentration (IC50) (usually the concentration that inhibits the measured activity by half) in data set [11] was 15 µM; in data set [12], 6.65 µM. Besides, in the data set with RAW264.7 [4], the inhibition result is “inactive”. The compound further came in with a Drug uptake in the data set with MCF7 of 54.7 pmol. The figures for the Activity in the data set with HL-60 and in the data set on HEK293 [7] were 24.9% and “Non-toxic”, respectively. The viability at 20 µg/mL in the data set with KB was found to be 47.8%. The inhibition result in the data set with RAW264.7 [13] is “Active”.
